MBD2 inh: blocks human MBD2 binding to methylated DNA. Q9UBB5. AID 686964. inhibition, % at 4.4 µM. TR-FRET, MBD2 binding to methylated oligonucleotide. hit rate 0.31% among 370,000; in the data active = inhibition above about 13%
CSN deneddyl inh: blocks human CSN-mediated cullin deneddylation; hit rate 0.38% among 360,000; AID 651999; Q92905; inhibition, % at 12.5 µM; Purified CSN, SCF-Nedd8-OG deneddylation, fluorescence polarization;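 active = pattern-corrected inhibition above about 35%, with an unprinted fluorescence ratio check between 0.5 and 1.5, limit read from the data, passing the limit was not always enough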;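 note: 0% = enzyme with substrate and 100% = substrate without enzyme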
Target sequence (Q92905 whole entry, looked up, one chain of several): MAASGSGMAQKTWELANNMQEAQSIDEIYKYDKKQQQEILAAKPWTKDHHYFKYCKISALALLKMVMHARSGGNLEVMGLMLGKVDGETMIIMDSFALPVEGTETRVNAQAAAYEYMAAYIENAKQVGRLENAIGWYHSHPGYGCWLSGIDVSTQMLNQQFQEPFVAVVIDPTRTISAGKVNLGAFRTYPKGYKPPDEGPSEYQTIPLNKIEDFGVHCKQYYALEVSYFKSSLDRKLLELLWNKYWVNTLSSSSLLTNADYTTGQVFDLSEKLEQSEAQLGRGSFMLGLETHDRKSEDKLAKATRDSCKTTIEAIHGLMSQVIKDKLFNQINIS
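Test system: purified human Csn5 enzyme expressed in HEK293T cells. Amount: 0.24 nM enzyme. Reagent: SCFSkp2-Nedd8OG substrate at 10 nM final. Schedule: 90 min incubation of compound, enzyme and substrate at room temperature. Detection: fluorescence polarization. Read-out: % inhibition of substrate cleavage by Csn5.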
UHRF1 binding: human UHRF1 methylated DNA binding inhibitors; inhibition, % at 4.4 µM; Q96T88; UHRF1 binding to methylated oligo, TR-FRET; hit rate 0.75% among 370,000; in the data active = inhibition above about 21%;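 note: UHRF1 SRA domain binding a hemimethylated CpG hairpin DNA probe; 0% = median of test compound wells and 100% = reference inhibitor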
ATG4B inh: inhibitors of human ATG4B cysteine protease | Q9Y4P1 | ATG4B cleavage of LC3-PLA2, NBD-HPC fluorescence, 1 h | inhibition, % at 8.33 µM | hit rate 0.51% among 340,000; in the data active = inhibition above about 40%
Target sequence (Q9Y4P1 whole entry, looked up): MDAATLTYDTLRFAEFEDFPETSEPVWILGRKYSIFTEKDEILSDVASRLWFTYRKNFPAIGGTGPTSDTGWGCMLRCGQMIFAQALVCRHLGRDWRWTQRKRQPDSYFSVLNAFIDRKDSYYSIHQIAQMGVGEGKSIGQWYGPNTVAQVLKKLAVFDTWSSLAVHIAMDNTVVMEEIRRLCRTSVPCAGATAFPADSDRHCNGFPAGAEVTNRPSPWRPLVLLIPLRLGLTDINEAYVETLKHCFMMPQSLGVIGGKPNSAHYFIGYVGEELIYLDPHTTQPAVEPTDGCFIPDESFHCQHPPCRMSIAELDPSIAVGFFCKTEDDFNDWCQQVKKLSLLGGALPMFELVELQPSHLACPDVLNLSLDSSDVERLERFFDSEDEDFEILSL
rCAG RNA binder: molecules binding r(CAG) RNA repeats | AID 651821 | hit rate 1.3% among 370,000 | r(CAG) RNA repeat, TO-PRO-1 dye displacement fluorescence | inhibition, % at 3 µM;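 active = inhibition above the plate cutoff, the mean of all test compounds on that plate plus 3 SD, cut at about 35% in these data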;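 note: 0% = DMSO alone and 100% = 100 µM mitoxantrone as full dye displacement; higher means more dye released from RNA so lower well fluorescence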
LEDGF integ inh: blocks HIV-1 LEDGF/p75-dependent DNA integration; hit rate 0.64% among 370,000; inhibition, % at 3.7 µM; TR-FRET IN-LEDGF/p75 DNA integration, Eu/Cy5;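 active = inhibition above the screen-wide mean plus 3 SD, cut at about 13% in these data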;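 note: signal is the Cy5 over europium emission ratio at 671 and 618 nm; 0% = plate median of compound wells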
rCAG binder conf: r(CAG) RNA repeat binding, confirmation; hit rate 70% among 4,300; inhibition, % at 3 µM; TO-PRO-1 dye displacement fluorescence; shares compounds with rCAG RNA binder;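 active = inhibition above a per-plate cutoff, the mean inhibition of sample wells plus 3 SD, cut at about 35% in these data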;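 note: loss of TO-PRO-1 fluorescence as compound displaces dye from 1x1 AA loop RNA; 0% = DMSO only wells and 100% = 100 µM mitoxantrone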
dCAG dye counter: counter-screen for rCAG RNA binders: DNA CAG dye complex inhibitors; d(CAG) DNA oligo TO-PRO-1 dye displacement, fluorescence; hit rate 94% among 4,300; inhibition, % at 3 µM; shares compounds with rCAG RNA binder;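 active = inhibition above its plate's cutoff, the mean test-well inhibition plus 3 SD, cut at about 4.8% in these data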;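 note: 0% = DNA dye mix with DMSO and 100% = 100 µM mitoxantrone; hits displace the dye from DNA and so lower well fluorescence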
dCAG dye DR: counter-screen for rCAG binders: inhibitors of DNA CAG TO-PRO-1 complex | hit rate 20% among 250 | DNA CAG/GTC duplex TO-PRO-1 dye displacement fluorescence | shares compounds with rCAG RNA binder | IC50, µM; in the data active = IC50 below about 10 µM
An asterisk follows results filed as active; i = inactive; / = no result shown. Rows were chosen to be rich in hits. Some 3.1% of all compounds tested hit in one or more screens of this group.

SMILES | MBD2 inh | CSN deneddyl inh | UHRF1 binding | ATG4B inh | rCAG RNA binder | LEDGF integ inh | rCAG binder conf | dCAG dye counter | others
Cc1nc2ccc(C(=O)N3CCN(C(=O)C(Cl)Cl)CC3)cc2n1C1CCCC1 | 0 | / | -1 | / | 4 | 0 | / | /
Cc1cc(NS(=O)(=O)c2ccc(NC(=S)NC(=O)c3ccc(Br)cc3)cc2)no1 | 4 | -1 | 2 | 2 | 57* | -4 | 47* | 16*
Cc1ccc(S(=O)(=O)N2CCCC(C(=O)NCc3ccco3)C2)cc1 (stereo unspecified) | -4 | / | -1 | / | 2 | 3 | / | /
O=C1OC(c2ccccc2)(c2cc(Br)c(O)c(Br)c2)c2ccccc21 (stereo unspecified) | -2 | 5 | 0 | 23 | 50* | 1 | 57* | 16*
CCOC(=O)c1ccc(NC(=O)c2c(NC(=O)CCC(=O)O)sc3c2CCCCC3)cc1 | -5 | 6 | -2 | -7 | 43* | 2 | 34 | 10*
Cc1ccc(S(=O)(=O)N2[C@@H](c3ccc(Cl)cc3)C(C(=O)O)=CC[C@H]2c2ccc(Cl)c(Cl)c2)cc1 | -3 | 3 | -1 | 22 | 86* | 4 | 86* | 59*
COc1ccc(/C=C2\SC(=O)N(CC(=O)NNC(=O)c3ccccc3O)C2=O)cc1 | -1 | -1 | -4 | 5 | 23 | 0 | / | /
CC(=O)Nc1sc2c(c1-c1nc3ccccc3s1)CCN(C(C)=O)C2 | -5 | / | -18 | / | / | 3 | / | /
COc1ccccc1-c1ccc(/C=C2/C=C(C)OC2=O)o1 | 1 | 12 | -3 | 7 | 24 | 10 | / | /
O=C(O)c1cccc(S(=O)(=O)N2CCCC(c3nc4c(nnn4Cc4ccccc4Cl)c(=O)[nH]3)C2)c1 (stereo unspecified) | -3 | 2 | 1 | 3 | 43* | 0 | 30 | 9.3*
Cc1ccc(C(=O)O)cc1-c1ccc(C=C2C(=O)c3ccccc3C2=O)o1 | 4 | 27 | 15 | 2 | 15 | 5 | / | /
COc1ccc(-n2c(SCC(=O)Nc3ccc(OCc4ccccc4)cc3)nnc2-c2ccc(C)cc2)cc1 | -1 | / | -1 | / | 9 | 3 | / | /
COc1ccccc1/C=C/C=N/Nc1cccc(C(=O)O)c1 | -6 | 3 | 5 | 4 | 36* | 4 | 37* | 9.3*
Fc1ccccc1CSc1nnc(-c2cnccn2)n1Cc1ccco1 | 0 | 8 | -2 | -7 | -5 | -4 | / | /
O=C1CS(=O)(=O)N(Cc2ccccc2F)c2ccc(Br)cc21 | 3 | 3 | 0 | 0 | 44* | -2 | 29 | 13*
COc1cc(C)ccc1C(=O)N1CCC(Oc2cccnc2)CC1 | 4 | / | -1 | / | -2 | -3 | / | /
CC1CCCCN1C(=O)c1ccc(CNC(=O)c2cccc(Br)c2)cc1 (stereo unspecified) | 4 | / | -1 | / | 0 | 0 | / | /
Cc1noc(NS(=O)(=O)c2ccc(NC(=O)/C=C/c3ccc(Br)cc3)cc2)c1C | -6 | 3 | 3 | 6 | 82* | 1 | 67* | 33*
COC(=O)CCC1NC(=O)C(Cc2c[nH]c3ccccc23)NC(=O)C2CC(=O)OC(C)C(NC(=O)C(C)NC(=O)C3CCCN3C(=O)C3CCCN3C(=O)C(C)NC(C)=O)C(=O)NC(CC(C)C)C(=O)NC(CCCCNC(=O)CCC(C(=O)NC(Cc3ccc(O)cc3)C(=O)O)NC1=O)C(=O)NC(Cc1c[nH]c3ccccc13)C(=O)N1CCCC1C(=O)NC(CO)C(=O)N2 (stereo unspecified) | 1 | / | -1 | / | 27 | 4 | / | /
CCN(CC)c1ccc(C=NNC(=O)c2cc(-c3ccc(C)c(C)c3)n[nH]2)c(O)c1 | 1 | / | -2 | / | 19 | -3 | / | /
N#CCc1nc2ccc(S(=O)(=O)N3CCOCC3)cc2s1 | 5 | 49* | 2 | 0 | 43* | -5 | 25 | 15*
Cc1ccc2nc(-c3ccc(NC(=O)CSc4nnc(-c5cccc(Cl)c5)n4Cc4ccco4)cc3)sc2c1 | 3 | / | -2 | / | 45* | -1 | 16 | 8.7*
COc1ccc(-c2csc(NC(=O)Nc3ccccc3)n2)cc1 | 3 | -4 | -1 | -8 | 40* | -7 | 14 | 16*
CSc1nnc(NC(=O)c2nc(S(=O)(=O)Cc3cccc(C)c3)ncc2Cl)s1 | -7 | -4 | 0 | -3 | 37* | -2 | 25 | 4.5*
N#C/C(=C\c1ccc(O)c([N+](=O)[O-])c1)c1nc2ccccc2s1 | 0 | 11 | 26* | -13 | 88* | 2 | 82* | 43*
SMILES | MBD2 inh | CSN deneddyl inh | UHRF1 binding | ATG4B inh | rCAG RNA binder | LEDGF integ inh | rCAG binder conf | dCAG dye counter | others
CN(C)S(=O)(=O)c1cccc(C(=O)N/N=C\c2ccc(-c3ccccn3)cc2)c1 | 3 | / | -1 | / | 2 | -3 | / | /
O=C(c1cscn1)N1CCC(Oc2cccnc2)CC1 | -1 | / | 0 | / | 3 | -3 | / | /
COC(=O)CSc1nnc(-c2cc(-c3ccccc3)n[nH]2)n1N | -1 | / | 0 | / | 2 | 3 | / | /
CCOc1ccc2nc(S(=O)(=O)NC(=O)C3(C)CCN3C(=O)CCc3cccs3)sc2c1 (stereo unspecified) | 4 | -4 | -2 | / | 38* | -1 | 37* | 9.9*
Cc1cccc(C)c1-n1nnnc1C1c2ccccc2OCC(=O)N1Cc1ccc(F)cc1 (stereo unspecified) | -1 | / | -3 | / | -1 | 3 | / | /
Cc1cc(N2C(=O)C(O)=C(C(=O)c3cc4ccccc4o3)C2c2ccc(Cl)cc2)no1 (stereo unspecified) | 0 | 4 | 2 | -2 | 56* | 7 | 75* | 38*
CCOC(=O)N1CCc2c(sc(NC(=O)c3ccc(S(=O)(=O)N4CCCC4)cc3)c2C#N)C1 | -7 | 16 | -6 | -8 | 84* | 7 | 57* | 19*
Cc1nn(-c2ccccc2)c(Cl)c1/C=C(/CC(=O)O)c1nc2ccccc2s1 | -5 | 0 | -4 | -2 | 47* | -1 | 36* | 9.8*
Cc1ccc(NC(=O)Cn2ccc([N+](=O)[O-])n2)cc1C | 0 | 1 | 0 | -4 | 1 | -1 | / | /
CN1CCN(c2ccc(NC(=O)c3ccc(Br)o3)cc2)CC1 | 0 | 1 | 4 | 10 | -1 | 0 | / | /
Cc1[nH]c2ccccc2c1/C=N/NC(=O)c1cccc(S(=O)(=O)Nc2ccccc2Cl)c1 | -5 | -14 | 1 | -9 | 48* | -1 | 63* | 21*

Screens from PubChem.
